Test results published in ChEMBL document CHEMBL1146037, “Design and discovery of a novel dipeptidyl-peptidase IV (CD26)-based prodrug approach” (J Med Chem, 2006).
Activity calls are given as the source filed them. No cut-off for these calls is given here.

How the values were obtained:
CCRF-CEM [1] = test: Antiviral activity against HIV2 assessed as inhibition of HIV2-induced cytopathicity in CEM cells; type: functional, cell-based
In short: (§1)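 CEM and MT-4 cell cultures infected with HIV-1 or HIV-2, with compounds diluted into culture medium from DMSO stocks. Antiviral activity is read at day 4 post-infection and reported as EC50.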

CCRF-CEM [2] = test: Antiviral activity against HIV1 assessed as inhibition of HIV1-induced cytopathicity in CEM cells; type: functional, cell-based; conditions: Homo sapiens; in short: as §1
MT4 [3] = test: Antiviral activity against HIV1 assessed as inhibition of HIV1-induced cytopathicity in MT4 cells; type: functional, cell-based; conditions: Homo sapiens; in short: as §1
MT4 [4] = test: Antiproliferative activity against human MT4 cell line; type: functional
In short: (§2)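 Cytostatic assay: compounds made up as DMSO stocks and diluted in culture medium. CC50 is the concentration that inhibits MT-4 or CEM cell proliferation by 50%.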

CCRF-CEM [5] = test: Antiproliferative activity against human CEM cell line; type: functional; in short: as §2
[6] = biological target: Human immunodeficiency virus type 1 reverse transcriptase (Human immunodeficiency virus 1, UniProt Q72547); test: Inhibition of recombinant HIV1 reverse transcriptase
MT4 [7] = test: Antiviral activity against HIV2 assessed as inhibition of HIV2-induced cytopathicity in MT4 cells; type: functional, cell-based; in short: as §1
Dipeptidyl peptidase 4 [8] = biological target: T1, Dipeptidyl peptidase 4 (Homo sapiens, UniProt P27487); test: Conversion of prodrug to parent drug NAP-TSAO-T catalyzed by CD26 after 1 hr; type: ADME; design: concentration or dose not given beside the values
T1 sequence (P27487 whole entry): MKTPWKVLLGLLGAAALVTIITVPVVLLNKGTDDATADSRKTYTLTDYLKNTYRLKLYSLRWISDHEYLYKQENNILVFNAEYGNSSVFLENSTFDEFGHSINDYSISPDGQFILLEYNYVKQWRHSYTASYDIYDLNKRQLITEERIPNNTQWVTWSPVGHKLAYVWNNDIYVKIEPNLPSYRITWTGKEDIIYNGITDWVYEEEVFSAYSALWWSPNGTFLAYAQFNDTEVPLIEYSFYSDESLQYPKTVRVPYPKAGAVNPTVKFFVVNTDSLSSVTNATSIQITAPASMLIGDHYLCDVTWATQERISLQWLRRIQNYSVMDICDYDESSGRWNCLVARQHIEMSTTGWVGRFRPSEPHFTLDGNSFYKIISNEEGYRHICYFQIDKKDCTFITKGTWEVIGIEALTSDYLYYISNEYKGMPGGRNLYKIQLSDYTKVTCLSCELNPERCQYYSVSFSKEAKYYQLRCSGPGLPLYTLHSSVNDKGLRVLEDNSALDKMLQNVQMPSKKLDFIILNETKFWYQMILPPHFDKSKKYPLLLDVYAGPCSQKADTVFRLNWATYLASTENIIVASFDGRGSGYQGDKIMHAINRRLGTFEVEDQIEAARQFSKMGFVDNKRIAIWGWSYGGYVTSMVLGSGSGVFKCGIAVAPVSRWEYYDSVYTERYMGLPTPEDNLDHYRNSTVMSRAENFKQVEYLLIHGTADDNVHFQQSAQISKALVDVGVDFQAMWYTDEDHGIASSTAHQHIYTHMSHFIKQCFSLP

Dipeptidyl peptidase 4 [9] = biological target: T1, Dipeptidyl peptidase 4; test: Conversion of prodrug to parent drug NAP-TSAO-T catalyzed by CD26 after 4 hrs; type: ADME; design: concentration or dose not given beside the values
Dipeptidyl peptidase 4 [10] = biological target: T1, Dipeptidyl peptidase 4; test: Conversion of prodrug to parent drug NAP-TSAO-T catalyzed by CD26 after 24 hrs; type: ADME; design: concentration or dose not given beside the values
Homo sapiens = species on record: Homo sapiens; test: Inhibition of human serum-catalyzed prodrug Val-Pro-NAP-TSAO-T conversion to parent drug NAP-TSAO-T; type: organism-based
Bos taurus = species on record: Bos taurus; test: Inhibition of bovine serum-catalyzed prodrug Val-Pro-NAP-TSAO-T conversion to parent drug NAP-TSAO-T; type: organism-based; conditions: cattle
Dipeptidyl peptidase 4 [11] = biological target: T1, Dipeptidyl peptidase 4; test: Inhibition of CD26-catalyzed GlyPro-pNA hydrolysis

Row | Compound | Activity (CCRF-CEM [1]) | EC50 (CCRF-CEM [2]) | EC50 (MT4 [3]) | CC50 (MT4 [4]) | CC50 (CCRF-CEM [5]) | IC50 [6] | Activity (MT4 [7]) | Activity (Dipeptidyl peptidase 4 [8]) | Activity (Dipeptidyl peptidase 4 [9]) | Activity (Dipeptidyl peptidase 4 [10]) | Inhibition (Homo sapiens) | Inhibition (Bos taurus) | Activity (Dipeptidyl peptidase 4 [11])
1 | Cc1cn(C2OC(CO[Si](C)(C)C(C)(C)C)C3(OS(=O)(=O)C=C3N)C2O[Si](C)(C)C(C)(C)C)c(=O)n(CCCNC(=O)[C@@H](N)C(C)C)c1=O (some centres not stated) | inactive | 0.06 µM | 0.3 µM | 8.2 µM | 9.6 µM | 6.7 µM | inactive |  |  |  |  |  | 
2 | Cc1cn(C2OC(CO[Si](C)(C)C(C)(C)C)C3(OS(=O)(=O)C=C3N)C2O[Si](C)(C)C(C)(C)C)c(=O)n(CCCNC(=O)[C@H](Cc2ccccc2)NC(=O)[C@@H](N)C(C)C)c1=O (some centres not stated) | inactive | 0.09 µM | 0.26 µM | 14 µM | 10 µM | 6.8 µM | inactive | 0% | 0% | 0% |  |  | 
3 | Cc1cn(C2OC(CO[Si](C)(C)C(C)(C)C)C3(OS(=O)(=O)C=C3N)C2O[Si](C)(C)C(C)(C)C)c(=O)n(CCCNC(=O)CNC(=O)[C@@H](N)C(C)C)c1=O (some centres not stated) | inactive | 0.05 µM | 0.14 µM | 9.9 µM | 10 µM | 3.8 µM | inactive | 0% | 0% | 0% |  |  | 
4 | CC[C@H](C)[C@H](N)C(=O)N1CCC[C@H]1C(=O)N[C@H](C(=O)O)[C@@H](C)CC [DIPROTIN A] |  |  |  |  |  |  |  |  |  |  | > 80% | > 80% | 
5 | Cc1cn(C2OC(CO[Si](C)(C)C(C)(C)C)C3(OS(=O)(=O)C=C3N)C2O[Si](C)(C)C(C)(C)C)c(=O)n(CCCNC(=O)[C@@H]2CCCN2C(=O)[C@@H](N)CCCCN)c1=O (some centres not stated) | inactive | 0.16 µM |  | 87 µM | 47 µM | 4.7 µM | inactive |  | 85% | 99% |  |  | 
6 | Cc1cn(C2OC(CO[Si](C)(C)C(C)(C)C)C3(OS(=O)(=O)C=C3N)C2O[Si](C)(C)C(C)(C)C)c(=O)n(CCCNC(=O)[C@@H]2[C@@H](O)[C@@H](O)CN2C(=O)[C@@H](N)C(C)C)c1=O (some centres not stated) | inactive | 0.35 µM | 0.77 µM | 46 µM | 51 µM | 4.8 µM | inactive | 0% | 0% | 0% |  |  | 
7 | Cc1cn(C2OC(CO[Si](C)(C)C(C)(C)C)C3(OS(=O)(=O)C=C3N)C2O[Si](C)(C)C(C)(C)C)c(=O)n(CCCNC(=O)[C@H]2CCCN2C(=O)[C@@H](N)C(C)C)c1=O (some centres not stated) | inactive | 0.09 µM | 0.49 µM | 22 µM | 11 µM | 22 µM | inactive | 0% | 2.2% | 4.2% |  |  | 
8 | Cc1cn(C2OC(CO[Si](C)(C)C(C)(C)C)C3(OS(=O)(=O)C=C3N)C2O[Si](C)(C)C(C)(C)C)c(=O)n(CCCNC(=O)[C@@H]2C[C@@H](O)CN2C(=O)[C@@H](N)C(C)C)c1=O (some centres not stated) | inactive | 0.4 µM | 0.41 µM | 10 µM | 15 µM | 16 µM | inactive | 4.1% | 18% | 43% |  |  | 
9 | Cc1cn(C2OC(CO[Si](C)(C)C(C)(C)C)C3(OS(=O)(=O)C=C3N)C2O[Si](C)(C)C(C)(C)C)c(=O)n(CCCNC(=O)[C@@H]2CCCN2C(=O)[C@@H](N)CC(N)=O)c1=O (some centres not stated) | inactive | 0.37 µM | 0.59 µM | 22 µM | 25 µM | 4 µM | inactive |  | 27% | 73% |  |  | 
10 | Cc1cn(C2OC(CO[Si](C)(C)C(C)(C)C)C3(OS(=O)(=O)C=C3N)C2O[Si](C)(C)C(C)(C)C)c(=O)n(CCCNC(=O)[C@H](CC(C)C)NC(=O)[C@@H](N)C(C)C)c1=O (some centres not stated) | inactive | 0.19 µM | 0.21 µM | 13 µM | 11 µM | 4.6 µM | inactive | 0% | 0% | 0% |  |  | 
11 | Cc1cn(C2OC(CO[Si](C)(C)C(C)(C)C)C3(OS(=O)(=O)C=C3N)C2O[Si](C)(C)C(C)(C)C)c(=O)n(CCCNC(=O)[C@H](C)NC(=O)[C@@H](N)C(C)C)c1=O (some centres not stated) | inactive | 0.08 µM | 0.23 µM | 22 µM | 11 µM | 5.4 µM | inactive | 0% | 6.5% | 35% |  |  | 
12 | Cc1cn(C2OC(CO[Si](C)(C)C(C)(C)C)C3(OS(=O)(=O)C=C3N)C2O[Si](C)(C)C(C)(C)C)c(=O)n(CCCNC(=O)[C@@H](NC(=O)[C@@H]2CCCN2C(=O)[C@@H](N)C(C)C)C(C)C)c1=O (some centres not stated) | inactive | 0.07 µM | 0.22 µM | 11 µM | 11 µM | 4.4 µM | inactive |  |  |  |  |  | 
13 | Cc1cn(C2OC(CO[Si](C)(C)C(C)(C)C)C3(OS(=O)(=O)C=C3N)C2O[Si](C)(C)C(C)(C)C)c(=O)n(CCCNC(=O)[C@@H]2CCCN2C(=O)[C@@H](N)Cc2ccc(O)cc2)c1=O (some centres not stated) | inactive | 0.15 µM | 0.14 µM | 11 µM | 10 µM | 8.1 µM | inactive | 43% | 66% | 79% |  |  | 
14 | Cc1cn(C2OC(CO[Si](C)(C)C(C)(C)C)C3(OS(=O)(=O)C=C3N)C2O[Si](C)(C)C(C)(C)C)c(=O)n(CCCNC(=O)[C@@H]2CCCN2C(=O)[C@@H](NC(=O)OCc2ccccc2)C(C)C)c1=O (some centres not stated) |  |  |  |  |  |  |  | 0% | 0% | 0% |  |  | Not Active
15 | Cc1cn(C2OC(CO[Si](C)(C)C(C)(C)C)C3(OS(=O)(=O)C=C3N)C2O[Si](C)(C)C(C)(C)C)c(=O)n(CCCNC(=O)[C@@H]2CCCN2C(=O)[C@H](C)N)c1=O (some centres not stated) | inactive | 0.42 µM | 0.3 µM | 20 µM | 19 µM |  | inactive |  | 81% | 88% |  |  | 
16 | Cc1cn([C@@H]2O[C@H](CO[Si](C)(C)C(C)(C)C)[C@@]3(OS(=O)(=O)C=C3N)[C@H]2O[Si](C)(C)C(C)(C)C)c(=O)n(CCCN)c1=O | inactive | 0.14 µM | 0.52 µM | 14 µM | 12 µM |  | inactive |  |  |  |  |  | 
17 | CC[C@H](C)[C@H](N)C(=O)N1CCCC1 |  |  |  |  |  |  |  |  |  |  | > 80% | > 80% | 
18 | Cc1cn(C2OC(CO[Si](C)(C)C(C)(C)C)C3(OS(=O)(=O)C=C3N)C2O[Si](C)(C)C(C)(C)C)c(=O)n(CCCNC(=O)[C@@H]2CCCN2C(=O)[C@@H](N)Cc2ccccc2)c1=O (some centres not stated) | inactive | 0.1 µM | 0.2 µM | 19 µM | 14 µM |  | inactive |  | 37% | 58% |  |  | 
19 | Cc1cn(C2OC(CO[Si](C)(C)C(C)(C)C)C3(OS(=O)(=O)C=C3N)C2O[Si](C)(C)C(C)(C)C)c(=O)n(CCCNC(=O)[C@@H]2CCCN2C(=O)[C@@H](N)CC(=O)O)c1=O (some centres not stated) | inactive | 1.1 µM | 1.2 µM | 69 µM | ≥ 125 µM | 7.2 µM | inactive |  | 7.9% | 30% |  |  | 
20 | Cc1cn(C2OC(CO[Si](C)(C)C(C)(C)C)C3(OS(=O)(=O)C=C3N)C2O[Si](C)(C)C(C)(C)C)c(=O)n(CCCNC(=O)[C@@H]2CCCN2C(=O)[C@@H](N)CCC(=O)O)c1=O (some centres not stated) | inactive | 0.26 µM | 0.49 µM | 64 µM | 30 µM |  | inactive |  | 48% | 92% |  |  | 
21 | Cc1cn(C2OC(CO[Si](C)(C)C(C)(C)C)C3(OS(=O)(=O)C=C3N)C2O[Si](C)(C)C(C)(C)C)c(=O)n(CCCNC(=O)[C@@H]2CCCN2C(=O)CN)c1=O (some centres not stated) | inactive | 0.2 µM | 0.39 µM | 13 µM | 51 µM | 13 µM | inactive | 5% | 20% | 58% |  |  | 
22 | Cc1cn(C2OC(CO[Si](C)(C)C(C)(C)C)C3(OS(=O)(=O)C=C3N)C2O[Si](C)(C)C(C)(C)C)c(=O)n(CCCNC(=O)[C@@H]2C[C@@H](OCc3ccccc3)CN2C(=O)[C@@H](N)C(C)C)c1=O (some centres not stated) | inactive | 0.09 µM | 0.27 µM | 2 µM | 2.1 µM | 28 µM | inactive |  | 0% | 0% |  |  | 
